Measurements published in ChEMBL document CHEMBL3526016, “Interaction of lapatinib with cytochrome P450 3A5” (Drug Metab Dispos, 2012).
Values belong to the molecule of their own block, whether it stands above or below them.

Experiments:
Assay type in all cases: ADME
Cytochrome P450 3A5 [1] = target: T1, Cytochrome P450 3A5 (Homo sapiens, UniProt P20815); assay: Inhibition of human recombinant CYP3A5 using testosterone as substrate assessed as testosterone 6-beta-hydroxylation at 5 to 50 uM preincubated up to 30 mins with NADPH followed by substrate addition measured after 10 mins by LC/MS/MS analysis; conditions: recombinant enzyme
Procedure, shortened: (§1)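 Primary incubation at 37°C (n=3) held 20 pmol/ml rCYP3A5 in 100 mM phosphate (pH 7.4), 0.1% DMSO and 0.9% ACN, with inhibitor; lapatinib was at 2.5–50 µM. NADPH started the reaction; buffer replaced it in negative controls. At 0, 3, 8, 15, 22 and 30 min, aliquots were diluted 10-fold into 200 µM testosterone or 25 µM midazolam with NADPH regenerating system for 10 min at 37°C. 6β-Hydroxytestosterone or 1'-hydroxymidazolam was measured by LC/MS/MS. Ln % residual activity was regressed against time to give kobs.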

Cytochrome P450 3A5 [2] = target: T1, Cytochrome P450 3A5; assay: Drug level assessed as recombinant human CYP3A5-mediated compound formation treated with lapatinib at 50 uM after 60 mins by GSH trapping assay in presence of NADPH; conditions: recombinant enzyme, 1 h
Procedure, shortened: (§2)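 Recombinant CYP3A5 at 50 pmol/ml with 5 mM GSH and an NADPH regenerating system in 100 mM potassium phosphate (pH 7.4) was pre-warmed at 37°C. Substrate was added to start the reaction. After 60 min it was quenched with ice-cold ACN and centrifuged, and the supernatant was dried under nitrogen and reconstituted. Adducts were detected by LC/MS/MS MRM scans. Negative controls omitted substrate, NADPH or GSH.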

Cytochrome P450 3A5 [3] = target: T1, Cytochrome P450 3A5; assay: Drug level assessed as recombinant human CYP3A5-mediated compound formation treated with O-dealkylated lapatinib at 50 uM after 60 mins by GSH trapping assay in presence of NADPH; conditions: recombinant enzyme, 1 h; procedure, shortened: as §2
Cytochrome P450 3A5 [4] = target: T1, Cytochrome P450 3A5; assay: Inhibition of human recombinant CYP3A5 using testosterone as substrate assessed as testosterone 6-beta-hydroxylation at 50 uM preincubated up to 30 mins without NADPH followed by substrate addition measured after 10 mins by LC/MS/MS analysis; conditions: recombinant enzyme; procedure, shortened: as §1
Cytochrome P450 3A5 [5] = target: T1, Cytochrome P450 3A5; assay: Inhibition of human recombinant CYP3A5 using testosterone as substrate assessed as testosterone 6-beta-hydroxylation at 2.5 to 50 uM preincubated up to 30 mins with NADPH followed by substrate addition by LC/MS/MS analysis; conditions: recombinant enzyme, TDE = time-dependent effect
Procedure, shortened: (§3)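 Primary: rCYP3A5 20 pmol/ml, inhibitor 2.5–50 μM, 100 mM phosphate pH 7.4, 37°C, NADPH-initiated; aliquots at 0–30 min diluted 10-fold into secondary mix with 200 μM testosterone plus NADPH regenerating system, 10 min at 37°C. 6β-hydroxytestosterone by LC/MS/MS, triplicate. ln % residual activity vs time gave kobs; KI, kinact from Kitz-Wilson plot.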

CYP3A4 = CYP3A4 (Homo sapiens, UniProt P08684); assay: Ratio of Kinact to Ki for recombinant human CYP3A4 using testosterone as substrate; conditions: recombinant human CYP3A4, probe testosterone
CYP3A5 [6] = target: T2, CYP3A5 (Homo sapiens, UniProt P20815); assay: (§4) Inhibition of human recombinant CYP3A5 using testosterone as substrate assessed as testosterone 6-beta-hydroxylation preincubated up to 30 mins with NADPH followed by substrate addition measured after 10 mins by LC/MS/MS analysis; conditions: human, recombinant human CYP3A5, probe testosterone; procedure, shortened: as §3
Cytochrome P450 3A5 [7] = target: T1, Cytochrome P450 3A5; assay: as §4; procedure, shortened: as §3
Cytochrome P450 3A5 [8] = target: T1, Cytochrome P450 3A5; assay: Inhibition of human recombinant CYP3A5 using testosterone as substrate assessed as testosterone 6beta-hydroxylation at 50 uM preincubated up to 30 mins with NADPH followed by substrate addition measured after 10 mins by LC/MS/MS analysis; conditions: recombinant enzyme; procedure, shortened: as §1
CYP3A5 [9] = target: T2, CYP3A5; assay: Inhibition of human recombinant CYP3A5 assessed as reduction of enzyme-CO complex formation at 50 uM preincubated for 3 to 5 mins with NADPH B followed by NADPH A addition measured after 30 mins by CO difference spectroscopy relative to control
Procedure, shortened: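 rCYP3A5 640 pmol/ml with 50 μM inhibitor in 100 mM potassium phosphate pH 7.4, prewarmed 3–5 min at 37°C, NADPH-initiated, incubated 30 min at 37°C (n=3). Quenched in buffer with EDTA, glycerol, NP-40, safranin O; split sample/reference, CO bubbled (~100 bubbles). P450 content = (ΔA450−ΔA490)/0.091; controls without NADPH.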

Cytochrome P450 3A5 [10] = target: T1, Cytochrome P450 3A5; assay: Irreversible inhibition of human recombinant CYP3A5 using testosterone as substrate assessed as residual enzyme activity at 50 uM preincubated up to 30 mins with NADPH followed by substrate addition measured after dialysis
Procedure, shortened: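 200 pmol/ml rCYP3A5 with 50 µM lapatinib and NADPH in 100 mM phosphate (pH 7.4) was incubated for 30 min at 37°C (n=3). Mixtures were dialysed (12000–14000 Da cut-off) against buffer at 4°C with one buffer change at 2 h, then for 4 h more. Aliquots before and after dialysis were assayed with 200 µM testosterone for 10 min at 37°C. 6β-Hydroxytestosterone was measured by LC/MS/MS.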

CYP3A5 [11] = target: T2, CYP3A5; assay: Ratio of Kinact to Ki for recombinant human CYP3A5 using testosterone as substrate; conditions: recombinant human CYP3A5, probe testosterone; procedure, shortened: as §3
Cytochrome P450 3A5 [12] = target: T1, Cytochrome P450 3A5; assay: Inhibition of human recombinant CYP3A5 using midazolam as substrate assessed as midazolam 1'-hydroxylation at 2.5 to 50 uM preincubated up to 30 mins with NADPH followed by substrate addition measured after 10 mins by LC/MS/MS analysis; conditions: recombinant enzyme; procedure, shortened: as §1
Cytochrome P450 3A5 [13] = target: T1, Cytochrome P450 3A5; assay: Inhibition of human recombinant CYP3A5 at 50 uM preincubated up to 30 mins with NADPH in absence of GSH; conditions: recombinant enzyme
Procedure, shortened: (§5)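 Primary incubation at 37°C contained 20 pmol/ml rCYP3A5 in 100 mM phosphate (pH 7.4) with 50 µM lapatinib and NADPH, with or without 2 mM GSH. At 0–30 min, aliquots were diluted 10-fold into secondary incubations with 200 µM testosterone and NADPH regenerating system for 10 min at 37°C. 6β-Hydroxytestosterone was measured by LC/MS/MS. Triplicates were run.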

Cytochrome P450 3A5 [14] = target: T1, Cytochrome P450 3A5; assay: Drug metabolism assessed as recombinant human CYP3A5-mediated quinoneimine metabolite formation by measuring retention time at 50 uM after 60 mins by GSH trapping assay in presence of NADPH; conditions: recombinant enzyme, 1 h; procedure, shortened: as §2
Cytochrome P450 3A4 = Cytochrome P450 3A4 (Homo sapiens, UniProt P08684); assay: Inhibition of human recombinant CYP3A4 assessed as metabolite-inhibitor complex formation at 50 uM preincubated for 3 to 5 mins with NADPH A followed by NADPH B addition measured every 1 min for 10 mins by UV absorbance spectra analysis; conditions: recombinant enzyme
Procedure, shortened: (§6)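 For difference spectra, 50 µM compound with 100 pmol/ml recombinant enzyme and NADPH A in 100 mM potassium phosphate (pH 7.4) was pre-warmed at 37°C for 3–5 min. NADPH B was added to start the reaction. The mixture was scanned from 430 to 495 nm every 1 min for 10 min at 37°C against a reference cuvette, normalized to 0 min. The negative control replaced NADPH B with buffer.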

Cytochrome P450 3A5 [15] = target: T1, Cytochrome P450 3A5; assay: Inhibition of human recombinant CYP3A5 at 50 uM preincubated up to 30 mins with NADPH in presence of GSH; conditions: recombinant enzyme; procedure, shortened: as §5
Cytochrome P450 3A5 [16] = target: T1, Cytochrome P450 3A5; assay: Inhibition of human recombinant CYP3A5 assessed as metabolite-inhibitor complex formation at 50 uM preincubated for 3 to 5 mins with NADPH A followed by NADPH B addition measured every 1 min for 10 mins by UV absorbance spectra analysis; conditions: recombinant enzyme; procedure, shortened: as §6

T2 sequence (P20815 whole entry): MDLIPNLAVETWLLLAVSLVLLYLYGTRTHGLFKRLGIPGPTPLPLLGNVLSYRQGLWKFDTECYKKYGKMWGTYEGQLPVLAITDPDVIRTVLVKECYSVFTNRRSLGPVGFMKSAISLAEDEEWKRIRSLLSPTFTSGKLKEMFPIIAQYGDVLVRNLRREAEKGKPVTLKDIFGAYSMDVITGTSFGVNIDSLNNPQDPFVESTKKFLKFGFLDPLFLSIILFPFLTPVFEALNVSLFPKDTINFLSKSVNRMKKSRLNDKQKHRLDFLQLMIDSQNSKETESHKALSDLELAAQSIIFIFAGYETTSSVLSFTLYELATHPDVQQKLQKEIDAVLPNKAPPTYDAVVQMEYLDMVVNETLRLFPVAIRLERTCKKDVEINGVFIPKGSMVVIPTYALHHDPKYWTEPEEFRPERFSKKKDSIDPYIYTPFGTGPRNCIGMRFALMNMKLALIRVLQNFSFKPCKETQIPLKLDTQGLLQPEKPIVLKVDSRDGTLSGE
T1 sequence (P20815 whole entry): as above
Sequence of CYP3A4 (P08684 whole entry): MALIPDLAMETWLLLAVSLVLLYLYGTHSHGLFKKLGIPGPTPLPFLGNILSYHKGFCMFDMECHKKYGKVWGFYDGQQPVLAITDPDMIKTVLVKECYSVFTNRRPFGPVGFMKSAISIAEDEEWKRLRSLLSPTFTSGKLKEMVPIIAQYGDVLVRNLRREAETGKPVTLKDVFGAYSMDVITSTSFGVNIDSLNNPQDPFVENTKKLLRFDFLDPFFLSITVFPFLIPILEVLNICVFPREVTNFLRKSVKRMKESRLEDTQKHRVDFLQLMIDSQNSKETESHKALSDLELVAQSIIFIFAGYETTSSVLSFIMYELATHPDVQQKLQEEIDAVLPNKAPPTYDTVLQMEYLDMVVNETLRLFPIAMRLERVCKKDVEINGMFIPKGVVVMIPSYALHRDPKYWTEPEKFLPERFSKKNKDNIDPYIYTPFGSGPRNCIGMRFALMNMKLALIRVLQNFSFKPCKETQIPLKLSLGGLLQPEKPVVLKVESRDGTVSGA
Sequence of Cytochrome P450 3A4 (P08684 whole entry): as above

- inhibition (INH) (Cytochrome P450 3A5 [1]): Not Active
Compound: CS(=O)(=O)CCNCc1ccc(-c2ccc3ncnc(Nc4ccc(O)c(Cl)c4)c3c2)o1

- Drug metabolism (Cytochrome P450 3A5 [2]): metabolite_detected
- Drug metabolism (Cytochrome P450 3A5 [3]): metabolite_detected
Compound: CS(=O)(=O)CCNCc1ccc(-c2ccc3ncnc(/N=C4\C=CC(=O)C(Cl)=C4)c3c2)o1

- inhibition (INH) (Cytochrome P450 3A5 [4]): Not Active
- inhibition (INH) (Cytochrome P450 3A5 [5]): tde
- kinact/KI (CYP3A4): 197 M⁻¹ s⁻¹
- kinact at 10 min (CYP3A5 [6]): 0.000377 s⁻¹
- Ki (Cytochrome P450 3A5 [7]): 37.6 µM
- inhibition (INH) (Cytochrome P450 3A5 [7]; human, recombinant enzyme, 10 min): Dose-dependent effect
- inhibition (INH) (Cytochrome P450 3A5 [8]): Active
- inhibition at 0.5 h, 50 µM (CYP3A5 [9]): 22%
- inhibition (INH) (Cytochrome P450 3A5 [10]): Active
- kinact/KI (CYP3A5 [11]): 10 M⁻¹ s⁻¹
- inhibition (INH) (Cytochrome P450 3A5 [12]): Not Active
- inhibition (INH) (Cytochrome P450 3A5 [13]): Active
- Retention_time (Cytochrome P450 3A5 [14]): 1.71 min
- inhibition (INH) (Cytochrome P450 3A4): Active
- inhibition (INH) (Cytochrome P450 3A5 [15]): Not Active
- inhibition (INH) (Cytochrome P450 3A5 [16]): Not Active
Compound: CS(=O)(=O)CCNCc1ccc(-c2ccc3ncnc(Nc4ccc(OCc5cccc(F)c5)c(Cl)c4)c3c2)o1 [LAPATINIB]
